Measurements reported in ChEMBL document CHEMBL5344415, “Synthesis and Characterization of Phenylalanine Amides Active against Mycobacterium abscessus and Other Mycobacteria” (J Med Chem, 2023).
pEC50: −log10 of the molar value. Values after ≈ are worked out from the molar mass of the structure shown.

Key:
[1] = tested on: Mycobacteroides abscessus; test: Antibacterial activity against Mycobacterium abscessus ATCC 19977 expressing tomato RFP assessed as bacterial growth inhibition incubated for 3 days in MHII medium by RFP fluorescence based broth microdilution method; assay type: functional; conditions: ATCC 19977, 72 h, time 3 day
How it was run: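 Broth microdilution in MHII broth with 0.05 % Tween 80, against the RFP-expressing strain. Twofold nine-point dilution series. Inoculum 5 x 10⁵ cells/mL from a mid-log preculture. Incubated 3 days at 37 °C. Read-out by RFP fluorescence (ex 544/em 590 nm). Controls were 1 % DMSO and 100 μM amikacin. MIC₉₀ from duplicates, averaged.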

HeLa = test: Cytotoxicity against human HeLa cells assessed as reduction in cell viability incubated for 72 hrs by SRB assay; assay type: toxicity, cell-based
MCF7 = test: Cytotoxicity against human MCF7 cells assessed as reduction in cell viability incubated for 72 hrs by SRB assay; assay type: toxicity, cell-based
[2] = tested on: Mycobacterium tuberculosis; test: Antibacterial activity against Mycobacterium tuberculosis H37Rv ATCC 27294 assessed as bacterial growth inhibition incubated for 7 days in 7H9 medium by optical density based microplate reader analysis; assay type: functional; conditions: H37Rv ATCC 27294, 168 h, time 7 day
How it was run: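 Compounds serially diluted in flat-bottom 96-well plates. Mid-log culture mixed in to a final OD₆₀₀ of 0.05. Sealed plates incubated in humidified boxes at 37 °C for 7 days with shaking at 80 rpm. Turbidity read at 600 nm. MIC₉₀ taken from dose–response curves. Two biological replicates, averaged.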

[3] = tested on: Mycobacteroides abscessus; test: Antibacterial activity against Mycobacterium abscessus ATCC 19977 expressing tomato RFP assessed as bacterial growth inhibition incubated for 3 days in 7H9 medium by RFP fluorescence based broth microdilution method; assay type: functional; conditions: ATCC 19977, 72 h, time 3 day
How it was run: (§1)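 Broth microdilution in 7H9 with 10 % ADS and 0.05 % Tween 80. Twofold nine-point dilution series. Inoculum 5 x 10⁵ cells/mL taken from a mid-log preculture. Incubation at 37 °C, 3 days for M. smegmatis and M. abscessus, 5 days for M. intracellulare. Read-out by RFP fluorescence (ex 544/em 590 nm). Controls were 1 % DMSO and 100 μM amikacin. MIC₉₀ from duplicates, averaged.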

HT-29 = test: Cytotoxicity against human HT-29 cells assessed as reduction in cell viability incubated for 72 hrs by SRB assay; assay type: toxicity, cell-based
A2780 = test: Cytotoxicity against human A2780 cells assessed as reduction in cell viability incubated for 72 hrs by SRB assay; assay type: toxicity, cell-based
HEK293 = test: Cytotoxicity against HEK293 cells assessed as reduction in cell viability incubated for 72 hrs by SRB assay; assay type: toxicity, cell-based, Homo sapiens
[4] = tested on: Mycolicibacterium smegmatis; test: Antibacterial activity against Mycobacterium smegmatis mc2 155 expressing tomato RFP assessed as bacterial growth inhibition incubated for 3 days in 7H9 medium by RFP fluorescence based broth microdilution method; assay type: functional; conditions: mc2 155, 72 h, time 3 day; how it was run: as §1
[5] = tested on: Mycobacteroides abscessus; test: Antibacterial activity against Mycobacterium abscessus ATCC 19977 expressing tomato RFP infected in human THP-1 cells assessed as bacterial growth inhibition incubated for 4 days in RPMI medium by RFP fluorescence based assay; assay type: functional; conditions: ATCC 19977, 96 h, time 4 day
How it was run: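 RFP M. abscessus washed, moved into RPMI, filtered through 5 µm and opsonised with 10 % human serum for 30 min. THP-1 cells infected at MOI 5:1 with PMA 40 ng/mL for 4 h at 37 °C, then washed. Infected cells (1x10⁵/well) given a ten-point twofold series. Incubated 4 days at 37 °C, 5 % CO₂. Cells PFA-fixed and DAPI-stained. RFP quantified by imaging. Controls were DMSO and 1.5 µM bedaquiline. Duplicate.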

[6] = tested on: Mycobacteroides abscessus; test: Antibacterial activity against Mycobacterium abscessus Bamboo harboring inactive clarithromycin-sensitive erm41 C28 sequevar assessed as bacterial growth inhibition incubated for 3 days in 7H9 medium by optical density based method; assay type: functional; conditions: 72 h, time 3 day
[7] = Cytotoxicity against mouse NIH3T3 cells assessed as reduction in cell viability incubated for 72 hrs by SRB assay; assay type: toxicity, cell-based; conditions: mouse, NIH3T3 cells
[8] = tested on: Mycobacterium intracellulare; test: Antibacterial activity against Mycobacterium intracellulare ATCC 35761 expressing tomato RFP assessed as bacterial growth inhibition incubated for 5 days in 7H9 medium by RFP fluorescence based broth microdilution method; assay type: functional; conditions: ATCC 35761, 120 h, time 5 day; how it was run: as §1
A-375 = test: Cytotoxicity against human A-375 cells assessed as reduction in cell viability incubated for 72 hrs by SRB assay; assay type: toxicity, cell-based
[9] = Kinetic solubility of compound in PBS at 0.78 to 500 uM measured immediately by nephelometric method; assay type: physicochemical; conditions: buffer, dose 0.78-500 µM
How it was run: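 DMSO stocks prediluted in DMSO, then diluted 1:50 into PBS (2 % DMSO final) and read immediately by nephelometry at 0.78–500 μM; blank-corrected data fitted by segmental regression; quadruplicates from one stock.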

[10] = tested on: Mycobacteroides abscessus; test: Bactericidal activity against Mycobacterium abscessus ATCC 19977 assessed as reduction in viable bacteria at 6.25 uM incubated for 4 days by microplate dilution assay relative to control; assay type: functional; conditions: time 4 day
[11] = tested on: Mycobacteroides abscessus; test: Bactericidal activity against Mycobacterium abscessus ATCC 19977 assessed as reduction in viable bacteria at 3.13 uM incubated for 4 days by microplate dilution assay relative to control; assay type: functional; conditions: time 4 day
How it was run: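 After 4 days in the microplate dilution assay, 10 µl samples (undiluted or 1:100) were plated on 7H10 with glycerol, ADS and 400 µg/mL hygromycin. Colonies counted after 4 days at 37 °C. Done in triplicate. CFU/mL compared with the inoculum counted before incubation.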

[12] = tested on: Mycobacteroides abscessus; test: Antibacterial activity against MMV688845-resistant Mycobacterium abscessus Bamboo 845R-2.1 harboring rpoB/beta subunit P473L mutation assessed as bacterial growth inhibition incubated for 3 days by optical density based analysis; assay type: functional; conditions: Bamboo 845R-2.1, 72 h, time 3 day
How it was run: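 Tenfold-point twofold dilution series in 7H9, final DMSO 1 %. Final ranges typically 50–0.098 or 6.25–0.012 μM. Mid-log culture added to an initial OD₆₀₀ of 0.05 (5*10⁶ CFU/mL). Incubated 3 days at 37 °C with shaking at 110 rpm. Growth taken as OD₆₀₀ on day 3 minus day 0, as % of drug-free wells. MIC₉₀ read visually from the curves. Clarithromycin as control. Two biological replicates, averaged.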

SMILES | MIC90 [1] | pEC50 (HeLa) | pEC50 (MCF7) | MIC90 [2] | MIC90 [3] | pEC50 (HT-29) | pEC50 (A2780) | pEC50 (HEK293) | MIC90 [4] | MIC50 [5] | MIC90 [5] | MIC50 [6] | MIC90 [6] | EC50 at 72 h [7] | MIC90 [8] | pEC50 (A-375) | Kinetic_solubility [9] | Activity [10] | Activity [11] | MIC90 [12]
O=C(N[C@H](Cc1ccccc1)C(=O)Nc1ccccc1N1CCSCC1)c1cccs1 | 50 µM (≈ 22.6 µg/mL) | < 4.52 | 4.79 | 6.25 µM (≈ 2.82 µg/mL) | 12.5 µM (≈ 5.65 µg/mL) | < 4.52 | 4.70 | 4.72 | 3.13 µM (≈ 1.41 µg/mL) | 12.5 µM (≈ 5.65 µg/mL) | > 100 µM | 2.5 µM (≈ 1.13 µg/mL) | 14 µM (≈ 6.32 µg/mL) | > 30 µM | 0.78 µM (≈ 0.352 µg/mL) | < 4.52 | 34 µM |  |  | 
O=C(N[C@H](Cc1ccccc1)C(=O)Nc1ccccc1N1CCS(=O)(=O)CC1)c1cccs1 | 3.13 µM (≈ 1.51 µg/mL) | < 4.52 | < 4.52 | 0.2 µM (≈ 0.0967 µg/mL) | 3.13 µM (≈ 1.51 µg/mL) | < 4.52 | 4.63 | < 4.52 | 1.56 µM (≈ 0.754 µg/mL) | 0.78 µM (≈ 0.377 µg/mL) | 6.25 µM (≈ 3.02 µg/mL) | 0.24 µM (≈ 0.116 µg/mL) | 1.7 µM (≈ 0.822 µg/mL) | > 30 µM | 0.1 µM (≈ 0.0484 µg/mL) | < 4.52 | 62 µM | 99% | 95% | 
CO[C@H]1/C=C/O[C@@]2(C)Oc3c(C)c(O)c4c(c3C2=O)C2=NC3(CCN(CC(C)C)CC3)NC2=C(NC(=O)/C(C)=C\C=C\[C@H](C)[C@H](O)[C@@H](C)[C@@H](O)[C@@H](C)[C@H](OC(C)=O)[C@@H]1C)C4=O [RIFABUTIN] |  |  |  |  |  |  |  |  |  |  |  |  | 3 µM (≈ 2.54 µg/mL) |  |  |  |  |  |  | 1.1 µM (≈ 0.932 µg/mL)
O=C(N[C@H](Cc1ccccc1)C(=O)Nc1ccccc1N1CCSCC1)c1ccccc1F | 50 µM (≈ 23.2 µg/mL) | < 4.52 | 4.87 | 6.25 µM (≈ 2.9 µg/mL) | 12.5 µM (≈ 5.79 µg/mL) | < 4.52 | 4.83 | 5.20 | 3.13 µM (≈ 1.45 µg/mL) | 12.5 µM (≈ 5.79 µg/mL) | > 100 µM | 3 µM (≈ 1.39 µg/mL) | 18 µM (≈ 8.34 µg/mL) | > 30 µM | 0.78 µM (≈ 0.362 µg/mL) | 4.73 | 28 µM |  |  | 
O=C(N[C@H](Cc1ccsc1)C(=O)Nc1ccccc1N1CC[S+]([O-])CC1)c1ccccc1F | 12.5 µM (≈ 6.07 µg/mL) | < 4.52 | < 4.52 | 3.13 µM (≈ 1.52 µg/mL) | 6.25 µM (≈ 3.04 µg/mL) | < 4.52 | < 4.52 |  | 1.56 µM (≈ 0.758 µg/mL) | 6.25 µM (≈ 3.04 µg/mL) | 50 µM (≈ 24.3 µg/mL) | 1.5 µM (≈ 0.728 µg/mL) | 4.4 µM (≈ 2.14 µg/mL) | > 30 µM | 0.2 µM (≈ 0.0971 µg/mL) | < 4.52 | 96 µM |  |  | 
O=C(N[C@H](Cc1cccs1)C(=O)Nc1ccccc1N1CC[S+]([O-])CC1)c1cccs1 | 12.5 µM (≈ 5.92 µg/mL) | < 4.52 | < 4.52 | 3.13 µM (≈ 1.48 µg/mL) | 12.5 µM (≈ 5.92 µg/mL) | < 4.52 | < 4.52 |  | 3.13 µM (≈ 1.48 µg/mL) | 12.5 µM (≈ 5.92 µg/mL) | 100 µM (≈ 47.4 µg/mL) | 1.3 µM (≈ 0.616 µg/mL) | 5.8 µM (≈ 2.75 µg/mL) | > 30 µM | 0.2 µM (≈ 0.0947 µg/mL) | < 4.52 | 60 µM |  |  | 
O=C(N[C@H](Cc1ccsc1)C(=O)Nc1ccccc1N1CCOCC1)c1ccccc1F | 12.5 µM (≈ 5.67 µg/mL) | < 4.52 | < 4.52 | 3.13 µM (≈ 1.42 µg/mL) | 12.5 µM (≈ 5.67 µg/mL) | < 4.52 | < 4.52 |  | 1.56 µM (≈ 0.708 µg/mL) | 6.25 µM (≈ 2.83 µg/mL) | 25 µM (≈ 11.3 µg/mL) | 1.9 µM (≈ 0.862 µg/mL) | 7 µM (≈ 3.17 µg/mL) | > 30 µM | 0.78 µM (≈ 0.354 µg/mL) | < 4.52 | 31 µM |  |  | 
O=C(N[C@H](Cc1cccs1)C(=O)Nc1ccccc1N1CC[S+]([O-])CC1)c1ccccc1F | 12.5 µM (≈ 6.07 µg/mL) | < 4.52 | 4.54 | 1.56 µM (≈ 0.758 µg/mL) | 6.25 µM (≈ 3.04 µg/mL) | < 4.52 | 4.54 |  | 1.56 µM (≈ 0.758 µg/mL) | 6.25 µM (≈ 3.04 µg/mL) | 50 µM (≈ 24.3 µg/mL) | 1.8 µM (≈ 0.874 µg/mL) | 6.5 µM (≈ 3.16 µg/mL) | > 30 µM | 0.2 µM (≈ 0.0971 µg/mL) | 4.53 | 96 µM |  |  | 
O=C(N[C@H](Cc1ccc(O)cc1)C(=O)Nc1cc(F)ccc1N1CCS(=O)(=O)CC1)c1ccccc1F | 6.25 µM (≈ 3.31 µg/mL) | < 4.52 | < 4.52 | 0.78 µM (≈ 0.413 µg/mL) | 6.25 µM (≈ 3.31 µg/mL) | < 4.52 | < 4.52 | < 4.52 | 6.25 µM (≈ 3.31 µg/mL) | 3.13 µM (≈ 1.66 µg/mL) | 25 µM (≈ 13.2 µg/mL) | 1.1 µM (≈ 0.583 µg/mL) | 13 µM (≈ 6.88 µg/mL) | > 30 µM | 0.2 µM (≈ 0.106 µg/mL) | < 4.52 | 158 µM |  |  | 
CC[C@H]1OC(=O)[C@H](C)[C@@H](O[C@H]2C[C@@](C)(OC)[C@@H](O)[C@H](C)O2)[C@H](C)[C@@H](O[C@@H]2O[C@H](C)C[C@H](N(C)C)[C@H]2O)[C@](C)(OC)C[C@@H](C)C(=O)[C@H](C)[C@@H](O)[C@]1(C)O [CLARITHROMYCIN] |  |  |  |  |  |  |  |  |  |  |  |  |  |  |  |  |  |  |  | 0.27 µM (≈ 0.202 µg/mL)
